The text below walks through data of ChEMBL document CHEMBL1145019, “The power of visual imagery in drug design. Isopavines as a new class of morphinomimetics and their human opioid receptor binding activity” (J Med Chem, 2003).

Active and inactive are the calls of the source. The calls are words filed in the database; no cut-off is given here.

Test [1] deals with Delta-type opioid receptor (Homo sapiens, UniProt P41143). As to the kind of experiment: In vitro binding affinity against cloned human Opioid receptor delta 1 expressed in HEK 293S cells. It counts as cell-based, HEK293. A digest of the protocol: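 Compounds tested at 5 or 10 concentrations in duplicate, in 50 mM Tris, 3 mM MgCl2, 1 mg/mL BSA, pH 7.4. Bound radioactivity measured at equilibrium by filtration. Nonspecific binding defined with 10 µM naloxone. IC50 from a two-parameter logistic fit.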

The target in test [2] is Kappa-type opioid receptor (Homo sapiens, UniProt P41145). The test is described as follows: biochemical. It is filed as cell-based, HEK293.
The target in test [3] is T1, Mu-type opioid receptor (Homo sapiens, UniProt P35372). The test is described as follows: biochemical. It is filed as cell-based, HEK293.
Test [4] in a line: Selectivity of mu IC50 to that of delta IC50 was calculated; NA means Insufficient binding potency. A digest of the protocol: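 Ratio = delta IC50 / mu IC50, from radioligand displacement on HEK-293S P2 membranes expressing human receptors. […] Tris 50 mM, MgCl2 3 mM, BSA 1 mg/mL, pH 7.4. Filtration at equilibrium; 10 µM naloxone defined nonspecific binding. IC50 from logistic fits.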

The target of test [5] is T1, Mu-type opioid receptor. As to the kind of experiment: Tested for effective concentration against cloned human Opioid receptor mu 1. A digest of the protocol: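 GTP[γ]35S binding using HEK-293S membranes expressing hμ (0.2 pmol/mg protein). Filtration after 1 h. Stimulated binding defined with 30 µM DAMGO. EC50 from a three-parameter logistic fit.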

Kappa-type opioid receptor, sequence (P41145 whole entry): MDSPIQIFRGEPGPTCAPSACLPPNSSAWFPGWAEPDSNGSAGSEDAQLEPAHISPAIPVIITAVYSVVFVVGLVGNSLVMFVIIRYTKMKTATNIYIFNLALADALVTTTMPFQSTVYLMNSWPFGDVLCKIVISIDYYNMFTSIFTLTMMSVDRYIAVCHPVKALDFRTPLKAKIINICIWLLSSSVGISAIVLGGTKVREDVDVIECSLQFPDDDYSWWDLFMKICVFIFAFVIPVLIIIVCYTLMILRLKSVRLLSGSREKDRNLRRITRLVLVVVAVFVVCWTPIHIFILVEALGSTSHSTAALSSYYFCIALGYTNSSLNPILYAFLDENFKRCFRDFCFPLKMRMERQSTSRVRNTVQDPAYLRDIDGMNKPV
T1 sequence (P35372 whole entry): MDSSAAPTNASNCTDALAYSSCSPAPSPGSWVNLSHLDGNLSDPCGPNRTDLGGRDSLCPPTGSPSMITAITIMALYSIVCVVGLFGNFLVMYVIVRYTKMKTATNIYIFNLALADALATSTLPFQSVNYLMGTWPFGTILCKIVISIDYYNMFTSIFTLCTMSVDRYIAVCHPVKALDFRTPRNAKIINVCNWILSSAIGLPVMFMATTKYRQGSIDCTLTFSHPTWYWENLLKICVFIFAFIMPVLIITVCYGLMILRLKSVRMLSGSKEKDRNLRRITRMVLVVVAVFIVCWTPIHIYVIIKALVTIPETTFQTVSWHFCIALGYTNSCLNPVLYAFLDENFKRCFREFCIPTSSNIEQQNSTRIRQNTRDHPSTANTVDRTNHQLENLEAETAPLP
Delta-type opioid receptor, sequence (P41143 whole entry): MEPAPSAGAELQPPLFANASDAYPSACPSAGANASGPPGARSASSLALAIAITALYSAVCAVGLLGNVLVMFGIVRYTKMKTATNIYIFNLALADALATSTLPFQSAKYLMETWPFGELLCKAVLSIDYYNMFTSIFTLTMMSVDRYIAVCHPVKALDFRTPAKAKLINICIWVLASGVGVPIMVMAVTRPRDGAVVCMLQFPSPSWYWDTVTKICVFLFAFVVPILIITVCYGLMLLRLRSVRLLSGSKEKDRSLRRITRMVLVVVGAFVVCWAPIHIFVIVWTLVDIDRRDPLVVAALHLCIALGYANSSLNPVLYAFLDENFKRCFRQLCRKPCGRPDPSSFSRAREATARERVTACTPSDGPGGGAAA

For the compound `C[C@@H]1[C@H]2c3cc(N4CCOCC4)ccc3C[C@@H](c3ccc(N4CCOCC4)cc32)N1C`, the IC50 (in general, the concentration that inhibits the measured activity by half) was 7500 nM in test [1], more than 10000 nM in test [2] and 690 nM against Mu-type opioid receptor [3].
For `Brc1ccc2c(c1)[C@H]1c3cc(Br)ccc3[C@H](C2)N2CCC[C@@H]12`, the IC50 in test [1] came to 5020 nM; in test [2], 7400 nM; at Mu-type opioid receptor [3], 500 nM.
For `CC(C)C[C@H]1[C@H]2c3ccccc3C[C@H](c3ccccc32)N1C`, the values for the IC50 (in test [1]; in test [2]; at Mu-type opioid receptor [3]) were more than 8700 nM, 2970 nM and 1010 nM, respectively.
In the case of `c1ccc2c(c1)C[C@H]1c3ccccc3[C@H]2[C@@H]2CCCN12`, the IC50 was more than 7800 nM in test [1], 6100 nM in test [2] and 59 nM against Mu-type opioid receptor [3].
On to `COc1ccc2c(c1)[C@H]1c3cc(OC)ccc3[C@H](C2)N2CCC[C@@H]12`, for which the IC50 in test [1] is 4040 nM; in test [2], more than 10000 nM; on Mu-type opioid receptor [3], 160 nM.
Consider `Brc1ccc(CNc2ccc3c(c2)[C@H]2c4cc(NCc5ccc(Br)cc5)ccc4[C@H](C3)N3CCC[C@@H]23)cc1`, for which the figures for the concentration for half-maximal inhibition (IC50) (in test [1]; in test [2]; on Mu-type opioid receptor [3]) were 5300 nM, 7000 nM and 120 nM, respectively.
Turning to `COc1ccc2c(c1)[C@H]1c3cc(OC)ccc3[C@H](C2)N(C)[C@@H]1C`, the results for the 50% inhibitory concentration (IC50) (in test [1]; in test [2]; against Mu-type opioid receptor [3]) were more than 10000 nM, more than 10000 nM and 420 nM, respectively. Further, the NA result in test [4] was “inactive”.
Consider `CC(=O)Oc1ccc2c(c1)[C@H]1c3cc(OC(C)=O)ccc3[C@H](C2)N(CC2CC2)[C@@H]1C`, for which the IC50 in test [1] came to 3300 nM; in test [2] it was 2020 nM; against Mu-type opioid receptor [3] it was 44 nM.
The matching figures for `C[C@@H]1[C@H]2c3ccccc3C[C@@H](c3ccccc32)N1Cc1ccccc1`: more than 8800 nM, more than 5800 nM and more than 10000 nM.
In the case of `Oc1ccc2c(c1)[C@H]1c3cc(O)ccc3[C@H](C2)N2CCC[C@@H]12`, the IC50 in test [1] was found to be 3800 nM; in test [2] it was 7200 nM; against Mu-type opioid receptor [3] it was 130 nM.
The matching figures for `C[C@H]1N[C@@H]2Cc3ccccc3[C@H]1c1ccccc12`: more than 10000 nM, more than 10000 nM and 650 nM.
For the compound `CC(=O)Oc1ccc2c(c1)[C@H]1c3cc(OC(C)=O)ccc3[C@H](C2)N(C)[C@@H]1C`, the IC50 in test [1] was more than 4700 nM; in test [2] it was more than 9500 nM; at Mu-type opioid receptor [3], 200 nM.
On to `CN1CC[C@]23CCCC[C@H]2[C@H]1Cc1ccc(O)cc13` [LEVORPHANOL], for which the IC50 in test [1] was 5.1 nM; in test [2], 4 nM.
Turning to `C[C@@H]1[C@H]2c3cc(Nc4ccccc4)ccc3C[C@@H](c3ccc(Nc4ccccc4)cc32)N1C`, the figures for the IC50 (in test [1]; in test [2]; against Mu-type opioid receptor [3]) were 530 nM, 3600 nM and 56 nM, respectively.
`C[C@@H]1[C@H]2c3cc(O)ccc3C[C@@H](c3ccc(O)cc32)N1CC1CC1`: the 50% inhibitory concentration (IC50) in test [1] was 460 nM; in test [2], 204 nM; against Mu-type opioid receptor [3], 6.4 nM.
On to `COc1cc2c(cc1OC)[C@H]1c3cc(OC)c(OC)cc3[C@H](C2)N(CC2CC2)[C@@H]1C`, for which the IC50 (in test [1]; in test [2]; at Mu-type opioid receptor [3]) was more than 10000 nM each time. For the same compound, the NA entry in test [4] was “inactive”.
For `C[C@@H]1[C@H]2c3cc(Br)ccc3C[C@@H](c3ccc(Br)cc32)N1CC1CC1`, the values for the IC50 (in test [1]; in test [2]; at Mu-type opioid receptor [3]) were more than 10000 nM, more than 4900 nM and 2050 nM, respectively.
On to `CC(C)[C@H]1[C@H]2c3ccccc3C[C@H](c3ccccc32)N1C`, for which the IC50 in test [1] was more than 10000 nM; in test [2], 3410 nM; against Mu-type opioid receptor [3] it was 695 nM.
For `CC(=O)N1[C@H](C)[C@H]2c3ccccc3C[C@H]1c1ccccc12` the same measures were more than 10000 nM, more than 10000 nM and more than 9500 nM.
For `C[C@@H]1[C@H]2c3cc(N4CCN(C)CC4)ccc3C[C@@H](c3ccc(N4CCN(C)CC4)cc32)N1C`, the IC50 was 2500 nM in test [1], 3200 nM in test [2] and 53 nM against Mu-type opioid receptor [3].
For `Fc1ccc2c(c1)[C@H]1c3cc(F)ccc3[C@H](C2)N2CCC[C@@H]12`, the IC50 in test [1] is more than 10000 nM; in test [2] it was more than 6400 nM; against Mu-type opioid receptor [3], 103 nM.
`CC(=O)Oc1ccc2c(c1)[C@H]1c3cc(OC(C)=O)ccc3[C@H](C2)N2CCC[C@@H]12`: the figures for the IC50 (in test [1]; in test [2]; against Mu-type opioid receptor [3]) were 2900 nM, more than 6000 nM and 220 nM, respectively.
The matching figures for `CN1[C@@H]2Cc3ccccc3[C@@H](c3ccccc32)[C@@H]1Cc1ccccc1`: 3440 nM, 1710 nM and 1050 nM.
On to `C[C@@H]1[C@H]2c3cc(N4CCN(C)CC4)ccc3C[C@@H](c3ccc(N4CCN(C)CC4)cc32)N1CC1CC1`, for which the IC50 in test [1] stood at 2040 nM; in test [2], 1600 nM; on Mu-type opioid receptor [3], 690 nM.
`COc1cc2c(cc1OC)[C@@H]1c3cc(OC)c(OC)cc3[C@@H](C2)N(C)[C@H]1C`: the concentration for half-maximal inhibition (IC50) in test [1] is more than 5700 nM; in test [2], more than 10000 nM. The NA entry in test [4] was “inactive”.
As for `C=CCN1[C@H](C)[C@H]2c3ccccc3C[C@H]1c1ccccc12`, the IC50 in test [1] was more than 9700 nM; in test [2], more than 4000 nM; at Mu-type opioid receptor [3] it was 2000 nM.
The matching figures for `C[C@@H]1[C@H]2c3cc(NCc4ccccc4)ccc3C[C@@H](c3ccc(NCc4ccccc4)cc32)N1CC1CC1`: 49 nM, 31 nM and 7 nM.
Turning to `C[C@H]1[C@H]2c3ccccc3C[C@H](c3ccccc32)N1C`, the IC50 is more than 10000 nM in test [1], more than 10000 nM in test [2] and 611 nM at Mu-type opioid receptor [3].
As for `COc1ccc2c(c1)[C@H]1c3cc(OC)ccc3[C@H](C2)N(CC2CC2)[C@@H]1C`, the IC50 in test [1] was 6630 nM; in test [2], 5330 nM; on Mu-type opioid receptor [3], 1030 nM.
The matching figures for `C[C@@H]1[C@H]2c3ccccc3C[C@@H](c3ccccc32)N1CC1CC1`: more than 10000 nM, more than 10000 nM and 1080 nM.
Regarding `CN1[C@@H]2Cc3ccccc3[C@@H](c3ccccc32)[C@@H]1CCCO`, the results for the 50% inhibitory concentration (IC50) (in test [1]; in test [2]; at Mu-type opioid receptor [3]) were more than 10000 nM, more than 10000 nM and 1150 nM, respectively.
As for `C[C@@H]1[C@H]2c3cc(Nc4ccccc4)ccc3C[C@@H](c3ccc(Nc4ccccc4)cc32)N1CC1CC1`, the IC50 came out at 890 nM in test [1], 1200 nM in test [2] and 82 nM on Mu-type opioid receptor [3].
Regarding `C[C@@H]1[C@H]2c3ccccc3C[C@@H](c3ccccc32)N1C`, the IC50 was more than 10000 nM in test [1], more than 75000 nM in test [2] and 230 nM against Mu-type opioid receptor [3].
Take `C[C@@H]1[C@H]2c3cc(NCc4ccccc4)ccc3C[C@@H](c3ccc(NCc4ccccc4)cc32)N1C`: the response at Mu-type opioid receptor [5] was half-maximal at 4300 nM (EC50). In addition, the IC50 in test [1] is 120 nM; in test [2] it was 640 nM; at Mu-type opioid receptor [3] it was 8 nM.
`COc1cc2c(cc1OC)[C@H]1c3cc(OC)c(OC)cc3[C@H](C2)N(C)[C@@H]1C`: the IC50 (in test [1]; in test [2]; at Mu-type opioid receptor [3]) was more than 10000 nM each time. The NA entry in test [4] is “inactive”.
`c1ccc2c(c1)C[C@@H]1c3ccccc3[C@H]2[C@@H]2CCCCN12`: the IC50 is more than 10000 nM in test [1], 7400 nM in test [2] and 390 nM on Mu-type opioid receptor [3].
In the case of `C[C@@H]1[C@H]2c3cc(O)ccc3C[C@@H](c3ccc(O)cc32)N1C`, the IC50 in test [1] is 1300 nM; in test [2], 961 nM; against Mu-type opioid receptor [3], 16 nM.
Regarding `C[C@@H]1[C@H]2c3cc(Br)ccc3C[C@@H](c3ccc(Br)cc32)N1C`, the IC50 in test [1] was found to be 8840 nM; in test [2], 6920 nM; at Mu-type opioid receptor [3], 360 nM.
